The entries come from a sample that favours hits as a whole.
INS promoter act: activators of insulin promoter-driven GFP, primary screen, imaging, TRM-6 cells, eGFP reporter, cell count. plate-scaled: unstimulated 0, stimulated control 100. activation, % at 2 µM. 0.81% of 130,000 active. AID 1296, 2008;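 active = activation at 2 µM above a set limit, confirmed on inspection of the cell images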;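 also: share of cells whose green reporter signal exceeds an intensity cutoff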
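Material: Human fetal islet-derived TRM-6 cells with tamoxifen-inducible insulin promoter–eGFP reporter | Medium: Low-glucose (5.5 mM) medium with tamoxifen | Probe or stimulus: Tamoxifen inducer, 0.75 µM, in seeding medium | Schedule: Tamoxifen pre-incubation 15 h overnight, then compound exposure 48 h at 37 °C | Detection: High-content imaging of fixed cells with Hoechst nuclear stain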
Starred values were filed as active, the others as inactive; [ ] = another dose, or the depositor's remark.

SMILES	INS promoter act
COc1ccccc1N1CCN(C(CNC(=O)c2ccc3c(c2)OCO3)c2cccnc2)CC1 (configuration not stated)	0
CCCCN1C(=O)C(=O)N(c2ccccc2)C1=S	-9
Cc1c(C(=O)O)sc2nc3n(c(=O)c12)CCC3	0
N#Cc1cccc(NC(=O)CSc2ccc3c4c(cccc24)C(=O)c2ccccc2-3)c1	233*
O=C(Nc1ccccc1C(=O)NCCc1ccccc1)c1ccco1	0
O=C(c1cccc(S(=O)(=O)N2CCc3ccccc3C2)c1)N1CCN(c2ccc(O)cc2)CC1	107
CCOc1ccccc1CN1CCN(S(C)(=O)=O)CC1	0
COC(=O)COc1ccc(S(=O)(=O)Nc2ccc(C(N)=O)cc2)cc1C	3
Cc1c(C(=O)N2CCc3ccccc32)cnn1C	0
Cc1occc1-c1nnc(SCC(=O)NCCc2ccccc2)n1C(C)c1ccccc1 (configuration not stated)	9
CCc1ccc(NC(=O)CCn2ccnc2C)cc1	6
CN(C)C(=O)NC(Nc1ccc(Cl)cc1Cl)C(Cl)(Cl)Cl (configuration not stated)	0
O=C1c2ccc(Br)cc2C(=O)N1c1ccc(Cc2ccncc2)cc1	7
Cc1sc(-n2c(C)cc(C=O)c2C)c(C(=O)O)c1C	-3
COc1cc(/C=N/Nc2nc(N3CCCC3)nc(N3CCCC3)n2)ccc1O	0
O=C(N/N=C/C1=C(N2CCOCC2)C(=C\c2ccccc2)/CC1)Nc1ccccc1	6
CCC1CCC(C(=O)NC(CCSC)C(=O)NCCN(CC(C)C)CC(C)C)CC1 (configuration not stated)	193
COc1ccc(OC)c(/C=N/NC(=O)CCCC(=O)Nc2cccc(Br)c2)c1	7
CCOC(=O)c1ccc(S(=O)(=O)N2CCN(C(=O)c3nn(C)c(=O)c4ccccc34)CC2)cc1	0
CCN(CC)C(=O)c1sc(NC(=O)C(Sc2ccccc2)c2ccccc2)c(C(=O)OC(C)C)c1C (configuration not stated)	4
N#Cc1sc2nc3c(cc2c1N)CCCC3	-64
COc1ccc(NC(=O)CC2C(=O)N(c3ccc(OC)cc3)C(=O)N2CCc2cccs2)cc1 (configuration not stated)	6
O=C(O)c1cn(Cc2ccccc2)c2ccccc2c1=O	383*
O=C(NC(=S)NCc1ccccc1)c1cccnc1	-7
COc1cc(CNCc2cccs2)ccc1OCC(N)=O	2
SMILES	INS promoter act
COc1ccccc1N(CC(=O)NC(C)(C)C)S(=O)(=O)c1cccs1	10
COc1ccc(Cc2nnc(SCC(=O)c3ccc(OC)cc3)o2)cc1	42
Cc1nc(OCc2c(C)noc2C)c2ccccc2n1	8
CCc1ccc(NC(=O)C(C)OC(=O)CCC(=O)c2cccs2)cc1 (configuration not stated)	-3
OCCN(Cc1ccccc1)Cc1ccc(F)c(F)c1	-9
COc1ccc(-c2nc3c(c(=O)n(C)c(=O)n3C)n2CC2CC(c3ccccc3)=NO2)cc1OC (configuration not stated)	-41
CCC(C)NS(=O)(=O)c1ccc(S(=O)(=O)N2CCCC3(CCCCC3)C2)cc1 (configuration not stated)	143
COc1ccccc1CC(=O)Nc1cccc2c1CCCC2	8
COc1ccc(S(=O)(=O)N[C@@H](Cc2ccc(Cl)cc2)C(=O)N2CC[C@@]3(O)CCCC[C@H]3C2)cc1	8
Cc1nnc(SCC(=O)NC(C)(C)C)n1C1CCCCC1	-8
Cc1c(C(=O)NN)nn(-c2ccc(Cl)cc2)c(=O)c1C#N	0
CN(C)c1ccc(/C=C/C=N/Nc2nc(N3CCOCC3)nc(N3CCOCC3)n2)cc1	8
CC1CN(S(=O)(=O)c2cccc(C(=O)Nc3ccc4c(c3)CCC4)c2)CC(C)O1 (configuration not stated)	-2
COC(=O)CSc1nnc(-c2ccccc2OC)n1-c1ccc(C)cc1	9
Cc1ccc(CSCC(=O)Nc2ccc3c(c2)OCO3)cc1	-6
CC1(C)CC(=O)c2cc(C(=O)N3CCCCC3)c(=O)n(-c3ccc(Cl)cc3)c2C1	164*
NC(=O)CSCc1nc2ccccc2s1	9
CC(=O)C1=C(O)C(=O)N(CCCn2ccnc2)C1c1ccc(Br)cc1 (configuration not stated)	347*
Cn1c(=O)c(NCCc2ccccc2)c2c3c(cccc31)C(=O)c1ccccc1-2	170*[may fluoresce]
CS(=O)(=O)Nc1ccccc1C(=O)N1CCN(c2ccccc2)CC1	-4
O=C(/C=C/c1ccccc1Cl)NCc1cccs1	178
CCN(CC)S(=O)(=O)c1cccc(C(=O)Nc2sc3c(c2C(N)=O)CCCC3)c1	-5
Cn1c(=O)oc2cc(S(=O)(=O)NCCC(=O)N3CCc4ccccc4C3)ccc21	8
C[C@H](NC(=O)c1ccco1)C(=O)Nc1ccc(S(=O)(=O)N2CCCC2)cc1	-4
CCCc1cc2c(-c3ccccc3)cc(=O)oc2cc1OCc1ccc(C(=O)O)o1	-6
SMILES	INS promoter act
CC1C2=C(CC(C)(C)CC2=O)NC2=C1C(=O)CC(C)(C)C2	-5
Cc1ccc(/C=C/C(=O)c2ccc(C)cc2)cc1	367
COc1ccc2oc3ccc(OC)cc3c(=O)c2c1	145*
CC1=CC(C)(C)N2C(=O)C3(N=C(N)NC(Nc4ccccc4)=N3)c3cc(C)cc1c32 (configuration not stated)	481*
O=C(c1ccc(N2CCOCC2)cc1)c1cccs1	7
O=C(/C=C/c1ccc(OC2CSC2)cc1)c1ccc(Cl)cc1	4
Cc1cccc(N/C(=N\S(=O)(=O)c2ccccc2)C(F)(F)F)c1	7
COc1ccc(C(=O)c2sc3nc(-c4ccccc4)ccc3c2N)cc1	207*
COc1ccccc1Nc1nc(N)nc(CN2CC(C)CC(C)C2)n1 (configuration not stated)	-8
CN(C(=S)Nc1ccccc1)c1ccccc1	-7
O=C(N/C(=C/c1ccc(Br)cc1)C(=O)N1CCCC1=O)c1ccco1	6
COc1ccccc1CNC(=O)C1CCCN(S(C)(=O)=O)C1 (configuration not stated)	-7
Cc1c(N2C(=O)C(C)SC23C(=O)Nc2ccccc23)c(=O)n(-c2ccccc2)n1C (configuration not stated)	3
CC(=O)c1ccc(Oc2nc(-c3cccnc3)nc3ccccc23)cc1	0
COc1cc2nc(CN3CCN(S(=O)(=O)c4ccc(Cl)cc4)CC3)[nH]c(=O)c2cc1OC	0
CCn1c(=O)cc(OCC(=O)NCc2ccc(C)o2)c2ccccc21	100*
Cc1ccc(Oc2ncnc(N)c2[N+](=O)[O-])cc1C	312*
Cc1ccc(C(=O)N/C(=C\c2ccc(-c3cccc([N+](=O)[O-])c3)o2)C(=O)NC(C)(C)C)cc1	-7
CCC(C)(C)NC(=O)CN(C(=O)c1snc(C(N)=O)c1N)c1ccc2c(c1)OCO2	9
COc1ccc(N(C(=O)c2ccco2)S(=O)(=O)c2cc(OC)ccc2OC)cc1	0
Cc1c(NC(=O)c2ccccc2)c(=O)n(-c2ccccc2)n1C	-57
CS(=O)(=O)N(CC(=O)NCCSCc1ccccc1)c1ccc2c(c1)OCO2	204*
CCN(CC)C(=O)C12CC3CC(CC(Br)(C3)C1)C2	-3
CC(C)n1nnnc1SCC(=O)NCCc1ccccc1	75*
CC(=O)Nc1ccc(-n2cnnn2)cc1	512*
CCCc1c2ccccc2nc2ccccc12	-85
Cn1nnnc1SCC(=O)N1c2ccccc2Sc2ccccc21	-9
